# Assay outcomes (PubChem)
# 5HT1a antag: 5-HT1a (human) receptor antagonism; inhibition, % at 10 µM; AID 612; CHO 5-HT1a Ga15 NFAT-bla reporter, antagonist mode; 62,000 compounds, 0.68% hits; P08908;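 active = inhibition above the mean of all tested compounds plus 3 SD, cut at about 43% in these data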;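 note: receptor stimulated by 5-CT agonist at 100 nM near EC80; beta-lactamase reporter measured by ratiometric fluorescence of a cleavable substrate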
# E coli RNAP: inhibitors of Escherichia coli RNA polymerase; AID 559; 62,000 compounds, 0.2% hits; inhibition, %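 (tested at 10 µM)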; P0A8V2; E. coli RNA polymerase, fluorescence transcription assay; in the data active = inhibition above about 20%;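 note: 0% = enzyme without compound and 100% = no enzyme blank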
# Target sequence (P0A8V2 whole entry, looked up): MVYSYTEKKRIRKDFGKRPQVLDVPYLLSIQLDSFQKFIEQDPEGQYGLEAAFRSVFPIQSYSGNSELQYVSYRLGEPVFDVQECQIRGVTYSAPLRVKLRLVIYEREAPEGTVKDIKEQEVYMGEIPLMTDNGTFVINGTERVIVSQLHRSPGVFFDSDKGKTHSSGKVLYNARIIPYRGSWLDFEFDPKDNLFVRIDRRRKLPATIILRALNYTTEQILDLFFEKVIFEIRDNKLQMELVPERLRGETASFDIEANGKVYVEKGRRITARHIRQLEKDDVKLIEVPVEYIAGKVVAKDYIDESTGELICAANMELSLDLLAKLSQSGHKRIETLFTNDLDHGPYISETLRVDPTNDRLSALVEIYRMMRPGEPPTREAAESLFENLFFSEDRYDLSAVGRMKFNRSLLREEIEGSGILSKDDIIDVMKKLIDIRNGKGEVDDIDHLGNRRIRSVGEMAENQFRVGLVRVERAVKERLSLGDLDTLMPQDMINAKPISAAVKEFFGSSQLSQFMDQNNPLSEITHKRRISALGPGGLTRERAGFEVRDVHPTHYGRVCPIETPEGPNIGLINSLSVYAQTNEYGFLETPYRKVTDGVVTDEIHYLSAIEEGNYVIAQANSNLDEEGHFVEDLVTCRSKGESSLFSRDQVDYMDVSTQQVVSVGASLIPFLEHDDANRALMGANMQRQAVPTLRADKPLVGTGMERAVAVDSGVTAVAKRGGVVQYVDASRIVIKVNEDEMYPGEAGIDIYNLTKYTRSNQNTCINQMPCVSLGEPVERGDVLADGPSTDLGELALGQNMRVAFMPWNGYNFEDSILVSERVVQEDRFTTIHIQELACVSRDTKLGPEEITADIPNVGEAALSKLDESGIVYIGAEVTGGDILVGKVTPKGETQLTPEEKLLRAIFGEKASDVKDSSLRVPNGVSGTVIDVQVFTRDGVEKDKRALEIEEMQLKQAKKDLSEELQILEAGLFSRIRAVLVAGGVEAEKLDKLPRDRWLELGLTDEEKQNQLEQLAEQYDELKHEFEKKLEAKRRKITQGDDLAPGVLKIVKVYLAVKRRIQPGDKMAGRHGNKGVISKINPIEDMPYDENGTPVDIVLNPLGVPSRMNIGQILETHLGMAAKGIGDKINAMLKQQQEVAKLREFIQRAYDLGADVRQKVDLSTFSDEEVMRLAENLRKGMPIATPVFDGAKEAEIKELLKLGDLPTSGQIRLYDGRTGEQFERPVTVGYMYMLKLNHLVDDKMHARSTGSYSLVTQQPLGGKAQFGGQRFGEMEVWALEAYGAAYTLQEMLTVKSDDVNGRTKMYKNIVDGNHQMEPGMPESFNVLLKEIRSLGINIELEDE
# 5HT1a ag: 5-HT1a (human) receptor agonism; CHO 5-HT1a Ga15 NFAT-bla reporter, FRET ratio; 0% basal, 100% maximal reference agonist; activation, % at 10 µM; 65,000 compounds, 0.56% hits; AID 567;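 active = activation above the screen-wide mean activation plus 3 SD, cut at about 19% in these data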;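 note: 0% = DMSO wells and 100% = 5-CT at EC100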
# S1P3 agonist: activates the human S1P3 receptor | AID 373 | S1P3 NFAT-BLA reporter cells, agonism, FRET ratio; relative to 1 µM S1P, basal subtracted | 60,000 compounds, 0.1% hits | activation, % at 4.5 µM;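 active = activation above the screen-wide mean plus 3 SD, cut at about 4.5% in these data, passing the limit was not always enough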
#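 Material: Human S1P3 NFAT-BLA reporter CHO cells | Incubation: Overnight plating, 4 h compound 37 °C, 2 h substrate RT | Signal: FRET β-lactamase substrate fluorescence, excitation 405 nm, 460/535 nm emission ratio, background-subtracted | Compound: 4.5 µM final, single dose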
# 5HT1E ag: agonists of human 5-HT1E serotonin receptor | CHO 5-HT1E Ga15 NFAT-bla reporter, FRET; 0% DMSO wells, 100% control agonist wells | activation, % at 6 µM | 65,000 compounds, 0.69% hits;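 active = activation above a set limit, the screen-wide mean activation plus 3 SD, cut at about 8.5% in these data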;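 note: 100% = positive control agonist at 1 µM giving full maximal response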
# HTR1E antagonist: blocks the human 5-HT1E serotonin receptor. inhibition, % at 6 µM. 65,000 compounds, 0.99% hits. AID 571. CHO 5-HT1E Ga15 NFAT-bla reporter, FRET, antagonist;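 active = inhibition above a set limit, the mean inhibition across every tested compound plus 3 SD, cut at about 29% in these data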;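 note: signal is the 460 over 535 nm emission ratio of beta-lactamase substrate; 0% = agonist plus DMSO wells and 100% = wells without agonist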
# * marks the source's active call; other numbers are inactive results; / = no result shown. Most compounds without a hit are left out; they make up all but 2.6% or so of the library.
SMILES,5HT1a antag,E coli RNAP,5HT1a ag,S1P3 agonist,5HT1E ag,HTR1E antagonist
O=C(c1ccc(F)cc1)C(CN1CCOCC1)c1ccccc1 (centres undefined),69*,3,0,-2,0,51*
Cc1cc(C(C)(C)C)c(O)c(C)c1CC1=NCCN1,/,10,81*,0,76*,4
Cc1cc(NC(=O)Cc2cccs2)nn1CC(=O)NCc1ccco1,7,3,-3,-1,16*,7
CCOc1ccc(CCNC(=O)Cn2c(-c3nonc3N)nc3ccccc32)cc1OCC,15,9,1,-1,0,11
CCCc1cc(=O)[nH]c(SCC(=O)N(C)CC(=O)Nc2ccc(C)cc2)n1,-4,0,3,1,0,4
COC(=O)c1[nH]c2cc(OC)ccc2c1NC(=O)c1ccc2c(c1)OCO2,-4,1,115*,/,1,-10
CCOc1ccc(-n2c3nc4ccccc4nc3c3c(=O)n(Cc4ccco4)cnc32)cc1,/,22*,3,0,2,-11
c1coc(C2Nc3cccc4cccc(c34)N2)c1,13,21*,-3,-2,-1,15
COc1ccc(CCNC(=O)c2ccncc2)cc1OC,7,8,2,-2,0,5
CN(C)CCN(Cc1ccccc1)c1ccccn1,/,4,1,-4,0,-2
CCCNC(=O)c1c(N)n(-c2cc(OC)cc(OC)c2)c2nc3ccccc3nc12,-45,-7,30*,2,12*,-15
Cc1ccc(OCC(O)Cn2c(=N)n(CCN3CCOCC3)c3ccccc32)cc1 (centres undefined),20,4,-1,-1,1,4
COC(=O)c1cccc(C(=O)Nc2cnc3ccccc3c2)n1,5,2,-3,1,-1,1
COc1ccc(Cl)cc1NC(=O)COc1cccc(-n2cnnn2)c1,-8,3,1,1,35*,-3
COc1cc2c(cc1OC)/C(=C/C#N)NC(C)(C)C2,46*,5,-1,0,-1,44*
O=C1CCCC2=C1C(c1ccsc1)CC(=O)N2c1ccccc1 (centres undefined),-2,-10,-1,-1,0,12
Cc1nn(-c2ccccn2)c2c1C(c1ccsc1)C1=C(CCCC1=O)N2 (centres undefined),-6,2,2,0,0,35*
O=c1[nH]ncc2c3ccccc3n(Cc3ccccc3)c12,25,-2,-1,-2,-1,10
CCCSc1nnc(NC(=O)Nc2ccc(F)cc2)s1,/,5,-1,-3,0,32*
CCOc1ccc(NC(=O)c2ccc3c(c2)N(Cc2ccc(F)cc2)C(=O)CS3=O)cc1 (centres undefined),1,1,0,0,0,-2
O=C(O)c1ccc2cccc(Cl)c2c1O,52*,4,-3,-1,0,1
C/C(CC1(O)C(=O)N(C)c2ccccc21)=N\O (centres undefined),-5,6,0,0,0,4
Cc1c(C)c2cc(Cl)c(O)c(CN3CCN(C)CC3)c2oc1=O,/,/,8,-1,1,-4
COC(=O)c1cc(OC)c(OC)c(OC)c1NC(=O)c1ccc(S(=O)(=O)N(C)C)cc1,2,-2,-1,-1,0,9
CN1Cc2cc(C(=O)c3cc(Cl)cc(CSc4ncccn4)c3O)cnc2NC1=O,60*,4,-3,-1,-1,80*
SMILES,5HT1a antag,E coli RNAP,5HT1a ag,S1P3 agonist,5HT1E ag,HTR1E antagonist
CC(=O)C(C(C)=O)c1c(Cl)c(O)c(O)c2c(C(=O)c3ccccc3)coc12,29,32*,-3,-1,-1,23
CC(C)C(=O)N=c1sc2cc(F)cc(F)c2n1C,-8,7,-1,-1,1,-12
O=C(NC1CCCCC1)C(c1cccs1)N(Cc1cccs1)C(=O)c1ccco1 (centres undefined),50*,11,0,-1,-1,0
Clc1ccccc1C1=Nn2c(nnc2-c2ccncc2)SC1,34,6,-3,-1,0,20
Cc1ccc(Cn2c3ccccc3c3cn[nH]c(=O)c32)cc1,1,74*,0,2,-1,10
COc1ccc(N2C(=O)CC(Sc3nnc(-c4ccccc4)o3)C2=O)cc1 (centres undefined),47*,1,-3,-1,0,-5
COCCNC(=O)CN(C)S(=O)(=O)c1ccc2c(c1)OCCO2,-5,9,-2,-1,-2,-13
CCCCNC(=O)c1c(N)n(/N=C/c2ccccn2)c2nc3ccccc3nc12,-7,4,-2,/,1,-12
CC1=C(C(=O)OC2CCCCC2)C(c2ccco2)C2=C(CC(C)(C)CC2=O)N1 (centres undefined),23,-2,0,-1,0,44*
CCOCCN1CCN(c2c(C)c(C)nc3cc(-c4cc(OC)cc(OC)c4)nn23)CC1,7,-5,-1,/,4,40*
COc1ccc(C2=Nn3c(nnc3-c3ccc(OC)cc3)SC2)cc1,43*,8,-1,1,0,79*
CC1(C)Cc2c(c(N3CCOCC3)nc3snc(N)c23)CO1,/,3,359*,-3,1,11
COc1cc(OC)c2c(C)c(Cl)c(=O)oc2c1,-6,-14,1,0,1,1
CC(NC(=O)c1cc2ccccc2o1)C(=O)O (centres undefined),11,44*,-3,-1,-1,11
CN1C(=O)N(C)C(NC(=O)Nc2ccccc2)C1NC(=O)Nc1ccccc1 (centres undefined),0,17,-6,-1,1,-3
CC(=O)Nc1ccc(SCC(=O)c2cc(C)n(Cc3cccs3)c2C)cc1,2,-6,-2,0,-1,11
O=C(O)c1cc(Cl)c2ccccc2c1O,1,1,2,-1,0,10
CSc1nnc2n(C)c3c(c(=O)n12)C1(CCCC1)Cc1ccccc1-3,-4,4,2,/,0,8
Cn1c(Cc2csc(N)n2)nnc1SCC(=O)NCc1ccccc1,-18,5,4,0,1,-3
N#Cc1nc(COc2ccc(Cl)cc2Cl)oc1N1CCN(c2ccccc2)CC1,57*,5,0,0,-1,7
CCC(c1nnnn1C(C)(C)C)N1CCN(c2cc(Cl)ccc2C)CC1 (centres undefined),44*,1,-2,-2,-1,-2
Cc1ccc(-c2csc3ncnc(-n4nc(C)cc4N)c23)cc1,-4,9,-1,0,8.7*,-8
O=C(CSc1nnc(Cn2c(=O)sc3ccccc32)n1CCc1ccccc1)N1CCCC1,-5,5,0,0,0,1
CCOC(=O)c1c(C)[nH]c(C(=O)CSc2nnnn2-c2ccc(C)cc2)c1C,-4,/,3,0,1,-6
CCOc1ccc(NC(=O)N2CCN(c3nc4ccccc4s3)CC2)cc1,-4,-4,-1,-1,17*,13
